Source: ChEMBL document CHEMBL1143716, “Analysis of crucial structural requirements of 2-substituted pyrimido[4,5-b][1,5]oxazocines as NK(1) receptor antagonist by axially chiral derivatives” (Bioorg Med Chem, 2007)

target: Substance-P receptor (Cavia porcellus) (UniProt P30547); test: Antagonist activity at guinea pig NK1 receptor assessed as effect on ileum contractions; format: functional, tissue-based
In short: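 Guinea pig ileum in organ bath with Tyrode's solution, 32 °C, gassed 95% O2/5% CO2, resting tension 1 g, 20 min equilibration. Pretreated 10 min with at least three concentrations of test compound in DMSO, then cumulative substance P concentration-response curve versus substance P control curve. KB by Schild method; means, n = 3–5.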

Sequence of Substance-P receptor (Cavia porcellus) (P30547 whole entry): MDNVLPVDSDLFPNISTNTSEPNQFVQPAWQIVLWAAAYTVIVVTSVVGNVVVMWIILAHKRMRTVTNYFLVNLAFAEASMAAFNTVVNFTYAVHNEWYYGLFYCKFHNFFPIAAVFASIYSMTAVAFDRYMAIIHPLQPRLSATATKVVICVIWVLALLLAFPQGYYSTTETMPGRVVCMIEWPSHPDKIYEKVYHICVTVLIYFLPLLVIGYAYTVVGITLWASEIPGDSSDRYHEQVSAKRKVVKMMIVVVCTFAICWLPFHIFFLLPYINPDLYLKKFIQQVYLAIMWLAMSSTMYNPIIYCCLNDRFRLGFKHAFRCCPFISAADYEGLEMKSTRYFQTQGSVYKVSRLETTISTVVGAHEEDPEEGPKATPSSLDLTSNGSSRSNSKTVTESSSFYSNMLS

Row | SMILES | Kb [nM]
1 | Cc1ccccc1-c1ncnc2c1C(=O)N(Cc1cc(C(F)(F)F)cc(C(F)(F)F)c1)C[C@@H](C)CO2 | 162
2 | Cc1ccccc1-c1nc(N(C)C)nc2c1C(=O)N(Cc1cc(C(F)(F)F)cc(C(F)(F)F)c1)C[C@H](C)CO2 | 0.427
3 | Cc1ccccc1-c1ncnc2c1C(=O)N(Cc1cc(C(F)(F)F)cc(C(F)(F)F)c1)C[C@H](C)CO2 | 12.6
4 | Cc1ccccc1-c1ncnc2c1C(=O)N(Cc1cc(C(F)(F)F)cc(C(F)(F)F)c1)CCCO2 | 11.6
5 | Cc1ccccc1-c1nc(N(C)C)nc2c1C(=O)N(Cc1cc(C(F)(F)F)cc(C(F)(F)F)c1)CCCO2 | 0.679
6 | CC(=O)N1C(C)CN(c2nc3c(c(-c4ccccc4C)n2)C(=O)N(Cc2cc(C(F)(F)F)cc(C(F)(F)F)c2)CCCO3)CC1C (configuration not stated) | 0.679
7 | Cc1ccccc1-c1nc(N(C)C)nc2c1C(=O)N(Cc1cc(C(F)(F)F)cc(C(F)(F)F)c1)C[C@@H](C)CO2 | 52.9

Now from value to compound:

Row | Kb [nM] | SMILES
8 | 0.545 | CC(=O)N1C(C)CN(c2nc3c(c(-c4ccccc4C)n2)C(=O)N(Cc2cc(C(F)(F)F)cc(C(F)(F)F)c2)C[C@@H](C)CO3)CC1C (some centres not stated)
9 | 0.345 | CC(=O)N1CCN(c2nc3c(c(-c4ccccc4C)n2)C(=O)N(Cc2cc(C(F)(F)F)cc(C(F)(F)F)c2)C[C@@H](C)CO3)CC1
10 | 0.105 | CC(=O)N1CCN(c2nc3c(c(-c4ccccc4C)n2)C(=O)N(Cc2cc(C(F)(F)F)cc(C(F)(F)F)c2)CCCO3)CC1
11 | 0.217 | CC(=O)N1C(C)CN(c2nc3c(c(-c4ccccc4C)n2)C(=O)N(Cc2cc(C(F)(F)F)cc(C(F)(F)F)c2)C[C@H](C)CO3)CC1C (some centres not stated)
12 | 0.139 | CC(=O)N1CCN(c2nc3c(c(-c4ccccc4C)n2)C(=O)N(Cc2cc(C(F)(F)F)cc(C(F)(F)F)c2)C[C@H](C)CO3)CC1
